Measured values published in the M2OR odorant receptor database.
Changes are numbered by the printed parent chain.

What was measured:
Conditions in all cases: stereoisomer not certain
OR2B3 (Homo sapiens) = biological target: T1, OR2B3 (Homo sapiens) (UniProt O76000)
T1 sequence (whole entry): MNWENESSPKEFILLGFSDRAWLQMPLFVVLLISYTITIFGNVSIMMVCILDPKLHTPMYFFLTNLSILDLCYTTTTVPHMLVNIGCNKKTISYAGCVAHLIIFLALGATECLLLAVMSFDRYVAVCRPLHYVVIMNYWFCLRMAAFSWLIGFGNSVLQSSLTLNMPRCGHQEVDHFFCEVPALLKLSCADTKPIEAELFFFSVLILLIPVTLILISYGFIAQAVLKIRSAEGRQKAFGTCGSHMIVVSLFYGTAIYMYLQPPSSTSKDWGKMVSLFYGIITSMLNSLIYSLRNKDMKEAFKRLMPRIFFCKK
Summary of the method: (§1)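 Each entry records the cell line, G-protein, co-transfected protein and tags used. Methods varied with the source, often transient luciferase assays in mammalian cell lines. A receptor–molecule pair is called responsive (active) if the original authors judged its signal statistically different from baseline and non-responsive (inactive) otherwise.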

OR2B6 (Homo sapiens) = biological target: T2, OR2B6 (Homo sapiens) (UniProt P58173)
T2 sequence (whole entry): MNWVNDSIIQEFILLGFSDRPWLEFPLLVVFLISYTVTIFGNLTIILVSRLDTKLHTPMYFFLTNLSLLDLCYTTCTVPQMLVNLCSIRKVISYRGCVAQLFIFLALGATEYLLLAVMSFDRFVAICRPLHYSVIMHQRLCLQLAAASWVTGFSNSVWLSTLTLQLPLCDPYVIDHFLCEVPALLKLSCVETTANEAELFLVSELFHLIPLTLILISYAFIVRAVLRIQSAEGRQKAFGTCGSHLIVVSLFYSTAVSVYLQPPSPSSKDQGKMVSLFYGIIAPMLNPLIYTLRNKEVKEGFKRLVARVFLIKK
Summary of the method: as §1

OR2BB [1] = system: T3, OR2BB
T3 sequence (whole entry): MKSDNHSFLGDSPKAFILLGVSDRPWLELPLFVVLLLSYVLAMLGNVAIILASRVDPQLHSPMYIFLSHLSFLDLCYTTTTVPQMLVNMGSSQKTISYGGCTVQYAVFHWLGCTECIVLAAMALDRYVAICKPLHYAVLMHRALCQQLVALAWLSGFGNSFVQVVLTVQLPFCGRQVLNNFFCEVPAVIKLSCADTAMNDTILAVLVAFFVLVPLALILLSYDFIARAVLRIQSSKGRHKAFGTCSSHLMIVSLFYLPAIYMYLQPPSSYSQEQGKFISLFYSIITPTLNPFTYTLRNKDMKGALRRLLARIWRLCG
Summary of the method: as §1

OR2BB [2] = system: T4, OR2BB; remark: listed apart in the source
T4 sequence (whole entry): T3 sequence (whole entry) with D223G
Summary of the method: as §1

OR2C1 (Homo sapiens) = biological target: T5, OR2C1 (Homo sapiens) (UniProt O95371)
T5 sequence (whole entry): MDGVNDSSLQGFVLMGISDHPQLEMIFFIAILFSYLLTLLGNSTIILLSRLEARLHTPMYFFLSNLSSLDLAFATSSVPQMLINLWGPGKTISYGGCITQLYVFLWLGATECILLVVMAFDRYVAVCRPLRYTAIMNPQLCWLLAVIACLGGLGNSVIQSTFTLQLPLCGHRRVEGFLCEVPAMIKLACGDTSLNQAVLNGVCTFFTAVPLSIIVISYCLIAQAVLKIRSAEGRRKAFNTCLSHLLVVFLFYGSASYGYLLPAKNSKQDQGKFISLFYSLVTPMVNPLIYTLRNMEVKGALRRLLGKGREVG
Summary of the method: as §1

OR2C1 [3] = system: T6, OR2C1
T6 sequence (whole entry): T5 sequence (whole entry) with C149W
Summary of the method: as §1

OR2C3 [4] = system: T7, OR2C3
T7 sequence (whole entry): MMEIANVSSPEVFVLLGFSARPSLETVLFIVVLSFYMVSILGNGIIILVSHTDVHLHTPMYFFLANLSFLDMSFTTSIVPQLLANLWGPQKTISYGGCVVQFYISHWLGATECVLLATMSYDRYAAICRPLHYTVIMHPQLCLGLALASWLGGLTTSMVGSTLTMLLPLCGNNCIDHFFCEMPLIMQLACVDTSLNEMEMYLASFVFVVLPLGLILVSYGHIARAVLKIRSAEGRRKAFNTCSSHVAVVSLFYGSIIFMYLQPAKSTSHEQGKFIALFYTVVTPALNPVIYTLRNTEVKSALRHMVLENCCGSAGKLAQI
Summary of the method: as §1

OR2C3 [5] = system: T8, OR2C3; remark: listed apart in the source
T8 sequence (whole entry): T7 sequence (whole entry) with A20T, V289L
Summary of the method: as §1

OR2D2 (Homo sapiens) = biological target: T9, OR2D2 (Homo sapiens) (UniProt Q9H210)
T9 sequence (whole entry): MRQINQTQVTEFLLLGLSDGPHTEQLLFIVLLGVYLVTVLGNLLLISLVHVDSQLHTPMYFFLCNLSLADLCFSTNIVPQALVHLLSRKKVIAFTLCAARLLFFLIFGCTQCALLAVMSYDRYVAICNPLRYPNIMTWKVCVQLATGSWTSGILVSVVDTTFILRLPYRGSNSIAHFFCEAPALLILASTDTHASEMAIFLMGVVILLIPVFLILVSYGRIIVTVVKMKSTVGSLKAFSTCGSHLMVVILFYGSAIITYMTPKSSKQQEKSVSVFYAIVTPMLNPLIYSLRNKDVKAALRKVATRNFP
Summary of the method: as §1

OR2D2 S148P I163T M202T = system: T10, OR2D2 S148P I163T M202T
T10 sequence (whole entry): T9 sequence (whole entry) with S148P, I163T, M202T
Summary of the method: as §1

OR2D3 (Homo sapiens) = biological target: T11, OR2D3 (Homo sapiens) (UniProt Q8NGH3)
T11 sequence (whole entry): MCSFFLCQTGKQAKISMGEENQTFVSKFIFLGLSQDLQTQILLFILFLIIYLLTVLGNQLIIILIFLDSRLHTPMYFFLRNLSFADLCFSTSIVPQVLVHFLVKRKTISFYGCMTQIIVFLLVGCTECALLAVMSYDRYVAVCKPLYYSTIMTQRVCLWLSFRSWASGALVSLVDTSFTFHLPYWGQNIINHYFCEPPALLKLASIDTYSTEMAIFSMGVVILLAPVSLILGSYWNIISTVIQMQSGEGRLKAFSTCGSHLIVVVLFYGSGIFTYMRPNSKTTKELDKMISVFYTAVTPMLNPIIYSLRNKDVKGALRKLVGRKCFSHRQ
Summary of the method: as §1

OR2D3 R155W = system: T12, OR2D3 R155W
T12 sequence (whole entry): T11 sequence (whole entry) with R155W
Summary of the method: as §1

OR2BB [6] = system: T13, OR2BB; remark: listed apart in the source
T13 sequence (whole entry): T3 sequence (whole entry) with D223G, T293I, D300G
Summary of the method: as §1

OR2C1 [7] = system: T14, OR2C1; remark: listed apart in the source
T14 sequence (whole entry): T5 sequence (whole entry) with G16S, C149W, C169Y, R229H
Summary of the method: as §1

OR2C3 (Homo sapiens) = biological target: T15, OR2C3 (Homo sapiens) (UniProt Q8N628)
T15 sequence (whole entry): T7 sequence (whole entry) with A20T, S68P, V289L
Summary of the method: as §1

OR2BB [8] = system: OR2BB; remark: listed apart in the source
Summary of the method: as §1
Target sequence in this assay (as listed by the source): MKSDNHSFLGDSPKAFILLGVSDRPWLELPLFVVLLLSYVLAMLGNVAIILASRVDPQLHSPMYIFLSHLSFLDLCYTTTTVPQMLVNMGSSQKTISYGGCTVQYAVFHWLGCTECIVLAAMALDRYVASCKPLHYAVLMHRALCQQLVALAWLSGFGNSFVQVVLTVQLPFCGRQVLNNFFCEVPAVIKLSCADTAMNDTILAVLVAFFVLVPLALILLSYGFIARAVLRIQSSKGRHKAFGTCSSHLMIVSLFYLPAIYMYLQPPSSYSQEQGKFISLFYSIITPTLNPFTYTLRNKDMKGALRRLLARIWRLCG

OR2C1 [9] = system: OR2C1; remark: listed apart in the source
Summary of the method: as §1
Target sequence in this assay (as listed by the source): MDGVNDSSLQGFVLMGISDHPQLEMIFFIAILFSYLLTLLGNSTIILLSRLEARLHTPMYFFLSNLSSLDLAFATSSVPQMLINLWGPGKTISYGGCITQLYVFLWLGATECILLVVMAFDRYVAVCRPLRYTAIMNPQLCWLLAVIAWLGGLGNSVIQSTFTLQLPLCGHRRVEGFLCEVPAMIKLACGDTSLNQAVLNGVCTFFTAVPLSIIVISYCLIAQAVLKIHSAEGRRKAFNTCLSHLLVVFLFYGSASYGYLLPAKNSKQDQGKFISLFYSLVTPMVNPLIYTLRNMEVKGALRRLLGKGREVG

OR2C1 [10] = system: OR2C1; remark: listed apart in the source
Summary of the method: as §1
Target sequence in this assay (as listed by the source): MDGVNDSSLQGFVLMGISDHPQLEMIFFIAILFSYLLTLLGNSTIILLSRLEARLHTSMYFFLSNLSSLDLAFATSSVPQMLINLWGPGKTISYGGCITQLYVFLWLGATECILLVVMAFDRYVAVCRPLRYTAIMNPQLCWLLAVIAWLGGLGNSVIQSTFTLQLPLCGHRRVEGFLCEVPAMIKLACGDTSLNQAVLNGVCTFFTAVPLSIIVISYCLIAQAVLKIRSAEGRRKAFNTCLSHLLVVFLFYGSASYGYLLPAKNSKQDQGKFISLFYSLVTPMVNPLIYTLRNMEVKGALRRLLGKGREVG

OR2C1 [11] = system: OR2C1; remark: listed apart in the source
Summary of the method: as §1
Target sequence in this assay (as listed by the source): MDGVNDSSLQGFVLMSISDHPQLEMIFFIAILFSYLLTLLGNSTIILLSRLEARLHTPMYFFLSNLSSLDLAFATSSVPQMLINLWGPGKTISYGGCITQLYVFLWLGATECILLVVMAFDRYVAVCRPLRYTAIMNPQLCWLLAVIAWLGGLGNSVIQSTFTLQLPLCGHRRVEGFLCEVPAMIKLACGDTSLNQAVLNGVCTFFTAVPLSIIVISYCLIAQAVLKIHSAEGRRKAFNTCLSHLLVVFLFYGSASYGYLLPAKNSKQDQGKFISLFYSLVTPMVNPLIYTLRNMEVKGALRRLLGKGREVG

OR2C1 [12] = system: OR2C1; remark: listed apart in the source
Summary of the method: as §1
Target sequence in this assay (as listed by the source): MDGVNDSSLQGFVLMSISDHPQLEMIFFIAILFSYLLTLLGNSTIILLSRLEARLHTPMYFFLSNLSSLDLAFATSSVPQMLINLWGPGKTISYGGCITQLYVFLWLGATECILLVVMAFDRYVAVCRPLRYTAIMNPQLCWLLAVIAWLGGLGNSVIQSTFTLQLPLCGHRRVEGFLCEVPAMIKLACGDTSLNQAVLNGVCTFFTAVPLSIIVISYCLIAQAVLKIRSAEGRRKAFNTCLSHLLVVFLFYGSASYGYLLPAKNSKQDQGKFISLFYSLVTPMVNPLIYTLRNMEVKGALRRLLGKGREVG

Measured: odorant receptor agonist call

CCC(=O)C=CC1C(C)=CCCC1(C)C (stereo unspecified)
inactive: OR2B3 (Homo sapiens)

CCCCCCCCC(OC(C)=O)OC(C)=O
inactive: OR2B3 (Homo sapiens)

CC(CC=O)c1ccc(C(C)(C)C)cc1 (stereo unspecified)
inactive: OR2B3 (Homo sapiens)

CCC1OC(=O)C(O)=C1C (stereo unspecified)
not listed: OR2BB [6] | OR2C1 [7] | OR2C3 (Homo sapiens) | OR2BB [8] | OR2C1 [9] | OR2C1 [10] | OR2C1 [11] | OR2C1 [12]
inactive: all other assays above

CCCCCCCC(C)=O
inactive: OR2C1 (Homo sapiens)

c1coc(CSSCc2ccco2)c1
inactive: OR2C1 [3] | OR2C1 [7]
active: OR2BB [6] | OR2BB [2]

CC(CO)CS (stereo unspecified)
inactive: OR2B3 (Homo sapiens) | OR2B6 (Homo sapiens) | OR2C1 (Homo sapiens) | OR2C3 (Homo sapiens) | OR2D2 (Homo sapiens) | OR2D3 (Homo sapiens)

CCCCC(S)C(C)CO (stereo unspecified)
inactive: OR2B3 (Homo sapiens) | OR2B6 (Homo sapiens) | OR2C1 (Homo sapiens) | OR2C3 (Homo sapiens) | OR2D2 (Homo sapiens) | OR2D3 (Homo sapiens)

c1ccc2ncccc2c1
active: OR2BB [6] | OR2BB [2]
inactive: OR2BB [1] | OR2BB [8]

O=c1ccc2ccccc2o1
active: OR2BB [6] | OR2BB [2]
inactive: OR2BB [1] | OR2BB [8] | OR2C1 (Homo sapiens)

CCC(=O)O
inactive: OR2C1 (Homo sapiens)

CCCCC(C)=O
inactive: OR2C1 (Homo sapiens)

CC(=O)c1c(C)c([N+](=O)[O-])c(C(C)(C)C)c([N+](=O)[O-])c1C
inactive: OR2B6 (Homo sapiens) | OR2C1 (Homo sapiens) | OR2C3 (Homo sapiens) | OR2D2 (Homo sapiens) | OR2D3 (Homo sapiens)

CCCCCCCCCO
inactive: OR2C1 (Homo sapiens)

CC(=O)OCc1ccccc1
inactive: OR2B3 (Homo sapiens) | OR2C1 (Homo sapiens)

CCCCCO
inactive: OR2C1 (Homo sapiens)

CCCCOC(=O)C(C)OC(=O)CCC (stereo unspecified)
inactive: OR2C1 (Homo sapiens)

CCCCC(=O)CC
inactive: OR2C1 (Homo sapiens)

O=C1CCOc2ccccc21
inactive: OR2C1 (Homo sapiens)

CCCCCCCCCS
active: OR2C1 (Homo sapiens)

CC1=C(O)C(=O)OC1C (stereo unspecified)
not listed: OR2BB [6] | OR2C1 [7] | OR2C3 (Homo sapiens) | OR2BB [8] | OR2C1 [9] | OR2C1 [10] | OR2C1 [11] | OR2C1 [12]
inactive: all other assays above

CCCCCCCCCCO
inactive: OR2C1 (Homo sapiens)

CCCCCC(=O)C(C)C(C)=O (stereo unspecified)
inactive: OR2B3 (Homo sapiens) | OR2B6 (Homo sapiens) | OR2C1 (Homo sapiens) | OR2C3 (Homo sapiens) | OR2D2 (Homo sapiens) | OR2D3 (Homo sapiens)

CCCCC(=O)O
inactive: OR2C1 (Homo sapiens)

C=CCOC(=O)CCCCCC
inactive: OR2C1 (Homo sapiens)

CC1CCCCCCCCCCCCC(=O)C1 (stereo unspecified)
inactive: OR2B6 (Homo sapiens) | OR2C1 (Homo sapiens) | OR2C3 (Homo sapiens) | OR2D2 (Homo sapiens) | OR2D3 (Homo sapiens)

CCC(C(=O)O)c1ccccc1 (stereo unspecified)
inactive: OR2C1 (Homo sapiens)

CCCCCC(S)C(C)CO (stereo unspecified)
inactive: OR2B3 (Homo sapiens) | OR2B6 (Homo sapiens) | OR2C1 (Homo sapiens) | OR2C3 (Homo sapiens) | OR2D2 (Homo sapiens) | OR2D3 (Homo sapiens)

Cc1cnc(C)c(C)n1
not listed: OR2BB [6] | OR2C1 [7] | OR2C3 (Homo sapiens) | OR2BB [8] | OR2C1 [9] | OR2C1 [10] | OR2C1 [11] | OR2C1 [12]
inactive: all other assays above

CCC(S)C(C)CO (stereo unspecified)
inactive: OR2B3 (Homo sapiens) | OR2B6 (Homo sapiens) | OR2C1 (Homo sapiens) | OR2C3 (Homo sapiens) | OR2D2 (Homo sapiens) | OR2D3 (Homo sapiens)

CCC1OC(C)=C(O)C1=O (stereo unspecified)
not listed: OR2BB [6] | OR2C1 [7] | OR2C3 (Homo sapiens) | OR2BB [8] | OR2C1 [9] | OR2C1 [10] | OR2C1 [11] | OR2C1 [12]
inactive: all other assays above

CC(C)=CCCC(C)=CCO
inactive: OR2B3 (Homo sapiens) | OR2C1 (Homo sapiens)

CCCC(S)CCOC(C)=O (stereo unspecified)
not listed: OR2BB [6] | OR2C1 [7] | OR2C3 (Homo sapiens) | OR2BB [8] | OR2C1 [9] | OR2C1 [10] | OR2C1 [11] | OR2C1 [12]
inactive: all other assays above

CCCCCCCCS
active: OR2C1 [9] | OR2C1 [3] | OR2C1 [10] | OR2C1 [11] | OR2C1 [12] | OR2C1 [7]

O=C([O-])C[SH2+]
inactive: OR2C1 [7]
active: OR2C1 [3]
